The text below walks through data of ChEMBL document CHEMBL3351269, “Phenylimidazoles as potent and selective inhibitors of coagulation factor XIa with in vivo antithrombotic activity” (J Med Chem, 2014).

Molecules are shown by their SMILES. A value given as a limit tells only on which side of the number the result lay.

Data set [1] has as its target T1, Coagulation factor XI (Homo sapiens, UniProt P03951). Kind of data set: Inhibition of human coagulation factor 11a using p-nitroaniline as substrate assessed as substrate hydrolysis by spectrophotometrically. The method in brief: (§1)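 Purified human enzymes; reaction started by adding enzyme to substrate with or without inhibitor, excess substrate and inhibitor over enzyme, 1% DMSO, room temperature, 10–120 min. pNA read at 405 nm. FXIa, FXIIa and chymotrypsin in HEPES pH 7.4 with NaCl, KCl and PEG; FXa and kallikrein in phosphate pH 7.5; FVIIa in HEPES with CaCl2. IC50 from duplicates over 8–11 concentrations, converted to Ki assuming competitive inhibition.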

In data set [2] the target is Coagulation factor X (Homo sapiens, UniProt P00742). In words: Inhibition of human coagulation factor 10a using N-benzoyl-Ile-Glu-(OH, OMe)-Gly-Arg-pNA as substrate by spectrophotometric analysis. The method, boiled down: as §1
Coagulation factor X (Homo sapiens, UniProt P00742), sequence (P00742 41-179 limits assumed): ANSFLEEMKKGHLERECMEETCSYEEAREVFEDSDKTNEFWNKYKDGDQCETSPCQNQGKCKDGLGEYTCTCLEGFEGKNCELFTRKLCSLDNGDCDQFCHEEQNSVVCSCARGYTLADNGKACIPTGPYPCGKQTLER
Coagulation factor X (Homo sapiens, UniProt P00742), sequence (P00742 235-488 limits assumed): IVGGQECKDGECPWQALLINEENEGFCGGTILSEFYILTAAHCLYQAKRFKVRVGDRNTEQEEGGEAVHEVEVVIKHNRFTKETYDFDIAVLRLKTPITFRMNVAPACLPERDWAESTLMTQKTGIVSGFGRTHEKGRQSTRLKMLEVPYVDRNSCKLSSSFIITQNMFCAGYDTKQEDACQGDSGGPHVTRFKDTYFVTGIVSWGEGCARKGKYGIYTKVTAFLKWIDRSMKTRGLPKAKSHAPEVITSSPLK
The target in data set [3] is Plasma kallikrein (Homo sapiens, UniProt P03952). In words: Inhibition of human plasma kallikrein using H-D-Pro-Phe-Arg-pNA as substrate. The method, boiled down:
as §1

Data set [4] can be described thus: Anticoagulant activity in healthy human plasma assessed as concentration required to 2 fold prolong clotting time by aPTT assay. In kind it is functional. The method, boiled down:
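Citrated human plasma from healthy volunteers (one-tenth volume 0.11 M buffered citrate; spun 2000g, 10 min, kept on ice). Inhibitor from 10 mM DMSO stock, diluted in plasma, up to seven concentrations. aPTT with Alexin: plasma warmed 1 min at 37 °C, reagent added, CaCl2 2 min later. Duplicates, as ratio to baseline. EC2x by linear interpolation, as total plasma concentration.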

The target in data set [5] is T2, Coagulation factor XII (Homo sapiens, UniProt P00748).
T2 sequence (P00748 whole entry): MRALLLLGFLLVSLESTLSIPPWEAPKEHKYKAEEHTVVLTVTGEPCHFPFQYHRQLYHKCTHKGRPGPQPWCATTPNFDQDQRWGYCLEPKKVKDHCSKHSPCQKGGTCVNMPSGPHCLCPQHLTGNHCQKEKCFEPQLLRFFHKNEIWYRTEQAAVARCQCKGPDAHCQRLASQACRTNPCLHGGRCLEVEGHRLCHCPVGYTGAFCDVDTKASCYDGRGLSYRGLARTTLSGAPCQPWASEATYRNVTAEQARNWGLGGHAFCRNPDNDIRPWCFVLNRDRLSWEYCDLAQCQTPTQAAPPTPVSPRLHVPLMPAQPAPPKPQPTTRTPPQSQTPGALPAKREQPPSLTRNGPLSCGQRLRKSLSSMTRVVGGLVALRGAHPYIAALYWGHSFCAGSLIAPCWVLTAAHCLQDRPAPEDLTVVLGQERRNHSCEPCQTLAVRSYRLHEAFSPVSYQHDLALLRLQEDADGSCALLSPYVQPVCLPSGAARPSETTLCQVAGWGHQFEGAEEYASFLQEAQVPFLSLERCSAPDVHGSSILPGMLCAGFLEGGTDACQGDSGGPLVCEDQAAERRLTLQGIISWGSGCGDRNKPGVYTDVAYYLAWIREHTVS
In words: Inhibition of human coagulation factor 12a using H-(D)-CHT-Gly-Arg-pNA as substrate by spectrophotometric analysis. The method in brief:
as §1

In data set [6] the target is Coagulation factor IX (Homo sapiens, UniProt P00740). In words: Inhibition of human coagulation factor 9a by spectrophotometric analysis. The method in brief: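 Purified human factor IXa; buffer 50 mM Tris pH 7.4, 100 mM NaCl, 5 mM CaCl2, 0.5% PEG 8000, 2% DMSO; room temperature. Reaction started with enzyme added to substrate ± inhibitor, in excess substrate and inhibitor, for 10–120 min. Rate read as pNA A405 or AMC fluorescence. Duplicate IC50s from 8–11 concentrations; Ki = IC50/(1+[S]/Km), assuming competitive inhibition.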
Coagulation factor IX, sequence (P00740 47-191 limits assumed): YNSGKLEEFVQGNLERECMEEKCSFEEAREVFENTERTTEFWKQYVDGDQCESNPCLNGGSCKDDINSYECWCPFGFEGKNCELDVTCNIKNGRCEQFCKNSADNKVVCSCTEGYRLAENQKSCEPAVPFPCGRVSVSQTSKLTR
Coagulation factor IX, sequence (P00740 227-461 limits assumed): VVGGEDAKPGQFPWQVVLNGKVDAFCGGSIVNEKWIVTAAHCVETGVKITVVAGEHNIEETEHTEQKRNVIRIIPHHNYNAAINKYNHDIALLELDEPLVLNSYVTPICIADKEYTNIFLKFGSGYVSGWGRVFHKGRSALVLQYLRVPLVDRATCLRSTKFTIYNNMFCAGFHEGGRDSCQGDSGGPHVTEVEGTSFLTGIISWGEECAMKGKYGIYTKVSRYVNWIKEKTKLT

Data set [7] concerns the target Trypsin (Homo sapiens, UniProt P07477+P07478+P35030). Kind of data set: Inhibition of human coagulation trypsin using N-benzoyl-Ile-Glu-(OH, OMe)-Gly-Arg-pNA as substrate by spectrophotometric analysis. The data set is classed as protein assay. The method in brief: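 Purified enzymes (α-thrombin; trypsin) in 100 mM sodium phosphate pH 7.5, 200 mM NaCl, 0.5% PEG 8000, 1% DMSO final, room temperature. Enzyme added last to substrate ± inhibitor, with substrate and inhibitor in excess. pNA release read at 405 nm over 10−120 min. IC50 from duplicate runs over 8−11 concentrations, then converted to Ki assuming competitive inhibition, using Km.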

The target in data set [8] is T1, Coagulation factor XI. In words: Inhibition of human coagulation factor 11a using p-nitroaniline as substrate assessed as substrate hydrolysis at 37 degC by spectrophotometrically. The method in brief:
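Purified human FXIa in 50 mM HEPES pH 7.4, 145 mM NaCl, 5 mM KCl, 0.1% PEG 8000, run at 37 °C, 1% DMSO final. Enzyme added last to substrate ± inhibitor, with substrate and inhibitor in excess. pNA release read at 405 nm. IC50 from duplicate 8–11-point series, converted to Ki assuming competitive inhibition, Ki = IC50/(1+[S]/Km).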

Data set [9] in a line: Inhibition of rabbit coagulation factor 11a using p-nitroaniline as substrate assessed as substrate hydrolysis by spectrophotometrically. The arrangement: species or system Oryctolagus cuniculus.
In data set [10] the target is T3, Coagulation factor X (Oryctolagus cuniculus, UniProt O19045).
T3 sequence (O19045 whole entry): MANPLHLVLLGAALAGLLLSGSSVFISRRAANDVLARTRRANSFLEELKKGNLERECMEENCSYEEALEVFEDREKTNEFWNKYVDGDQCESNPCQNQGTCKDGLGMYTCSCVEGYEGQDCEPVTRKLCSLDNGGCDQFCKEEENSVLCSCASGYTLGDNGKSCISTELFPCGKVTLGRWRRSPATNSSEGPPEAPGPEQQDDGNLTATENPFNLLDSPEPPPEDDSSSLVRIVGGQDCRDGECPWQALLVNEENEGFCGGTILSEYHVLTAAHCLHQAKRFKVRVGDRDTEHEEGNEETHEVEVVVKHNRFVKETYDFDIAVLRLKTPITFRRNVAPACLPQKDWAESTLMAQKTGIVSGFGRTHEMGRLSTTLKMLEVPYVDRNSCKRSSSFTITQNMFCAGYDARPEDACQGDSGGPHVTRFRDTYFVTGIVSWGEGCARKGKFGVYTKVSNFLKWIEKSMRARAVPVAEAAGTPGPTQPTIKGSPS
In words: Inhibition of rabbit coagulation factor 10a using N-benzoyl-Ile-Glu-(OH, OMe)-Gly-Arg-pNA as substrate by spectrophotometric analysis.

Data set [11] is described as follows: Inhibition of rabbit plasma kallikrein using H-D-Pro-Phe-Arg-pNA as substrate. In kind it is cell-free, Oryctolagus cuniculus.
Data set [12] can be described thus: Cmax in rabbit plasma at 0.5 mg/kg, iv. The data set is classed as ADME, organism-based, Oryctolagus cuniculus. The arrangement: dose 0.5 mg/kg, route intravenous. The method, boiled down:
(§2)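 Single iv dose of 0.5 mg/kg in rabbits; concentrations measured in rabbit plasma.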

For data set [13], the system named is Oryctolagus cuniculus. In words: Clearance in rabbit plasma at 0.5 mg/kg, iv. The settings on record: in vivo. The arrangement: dose 0.5 mg/kg, route intravenous. The data set is classed as ADME, organism-based. The method, boiled down: as §2
The nature of data set [14]: Volume of distribution at steady state in rabbit plasma at 0.5 mg/kg, iv. The data set is classed as ADME, organism-based, Oryctolagus cuniculus. The arrangement: dose 0.5 mg/kg, route intravenous. To be noted: read-out: Vdss. The method in brief:
as §2

Data set [15] can be described thus: Half life in rabbit plasma at 0.5 mg/kg, iv. In kind it is ADME, organism-based, Oryctolagus cuniculus. The arrangement: dose 0.5 mg/kg, route intravenous. The method in brief:
as §2

Data set [16] in a line: Mean residence time in rabbit plasma at 0.5 mg/kg, iv. In kind it is ADME, organism-based, Oryctolagus cuniculus. The arrangement: dose 0.5 mg/kg, route intravenous. The method, boiled down:
as §2

Data set [17] can be described thus: Plasma protein binding in rabbit at 0.5 mg/kg, iv. In kind it is ADME, organism-based, Oryctolagus cuniculus. The arrangement: dose 0.5 mg/kg, route intravenous. To be noted: read-out: PPB (converted).

T1 sequence (P03951 19-387 limits assumed): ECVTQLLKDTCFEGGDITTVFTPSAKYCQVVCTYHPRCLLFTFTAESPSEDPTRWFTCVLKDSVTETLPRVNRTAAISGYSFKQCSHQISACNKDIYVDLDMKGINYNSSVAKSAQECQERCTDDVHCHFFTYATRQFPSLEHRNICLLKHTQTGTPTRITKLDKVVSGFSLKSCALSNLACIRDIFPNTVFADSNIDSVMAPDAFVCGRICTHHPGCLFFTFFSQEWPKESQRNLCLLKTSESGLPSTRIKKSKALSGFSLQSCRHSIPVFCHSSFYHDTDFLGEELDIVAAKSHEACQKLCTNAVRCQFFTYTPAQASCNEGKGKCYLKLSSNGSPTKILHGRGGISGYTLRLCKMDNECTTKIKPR
T1 sequence (P03951 388-625 limits assumed): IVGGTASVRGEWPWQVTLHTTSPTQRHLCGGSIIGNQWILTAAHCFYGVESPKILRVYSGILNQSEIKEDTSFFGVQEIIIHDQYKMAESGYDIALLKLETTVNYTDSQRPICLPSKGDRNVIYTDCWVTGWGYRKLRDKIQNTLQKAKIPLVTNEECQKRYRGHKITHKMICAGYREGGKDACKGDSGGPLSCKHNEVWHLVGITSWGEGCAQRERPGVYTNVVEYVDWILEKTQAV
Plasma kallikrein, sequence (P03952 20-390 limits assumed): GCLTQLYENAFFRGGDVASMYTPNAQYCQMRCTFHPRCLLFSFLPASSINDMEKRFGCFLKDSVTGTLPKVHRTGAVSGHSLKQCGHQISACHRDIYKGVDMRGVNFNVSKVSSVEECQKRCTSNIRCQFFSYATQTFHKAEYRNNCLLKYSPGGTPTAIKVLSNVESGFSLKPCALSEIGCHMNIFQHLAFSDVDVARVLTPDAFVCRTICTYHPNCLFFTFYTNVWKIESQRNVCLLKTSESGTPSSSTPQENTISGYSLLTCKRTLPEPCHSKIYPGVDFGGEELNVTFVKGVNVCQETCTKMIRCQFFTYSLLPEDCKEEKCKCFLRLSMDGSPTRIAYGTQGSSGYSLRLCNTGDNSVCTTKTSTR
Plasma kallikrein, sequence (P03952 391-638 limits assumed): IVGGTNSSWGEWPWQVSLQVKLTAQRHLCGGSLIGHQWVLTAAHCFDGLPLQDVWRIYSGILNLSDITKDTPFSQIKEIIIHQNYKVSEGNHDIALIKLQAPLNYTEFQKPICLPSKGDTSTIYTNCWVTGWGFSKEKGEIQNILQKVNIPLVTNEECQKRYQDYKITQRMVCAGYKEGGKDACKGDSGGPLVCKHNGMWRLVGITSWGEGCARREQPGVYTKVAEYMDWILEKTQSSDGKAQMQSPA

Regarding `NC[C@H]1CC[C@H](C(=O)N[C@@H](Cc2ccccc2)c2nc(-c3ccc4c(N)n[nH]c4c3)c(Cl)[nH]2)CC1.O=C(O)C(F)(F)F`, the Ki (usually a measure of affinity in units of concentration, obtained from inhibition or displacement) was 0.3 nM in [1]; 6390 nM in [2]; 5 nM in data set [3]; 9220 nM in data set [5]; above 34900 nM in [6]; 23 nM in data set [7]. The Ki is 0.8 nM in data set [8], 0.6 nM in data set [9], above 10000 nM in data set [10] and 21 nM in data set [11]. Further, the 2aPTT in [4] was determined as 1 µM. Also, in data set [12], the Cmax – broadly, the highest concentration seen after dosing – was 2470 nM. For the same compound, the clearance (usually the volume of plasma or blood freed of the substance per unit of time) in [13] is 20 mL/min/kg. Also, the Vd in [14] came out at 0.7 L/kg. Besides, the half-life – broadly, how long it takes for the measured level to halve – in data set [15] is 60 min. The MRT (usually a mean duration of stay, worked out from the concentration-time curve) in data set [16] amounted to 36 min. In data set [17], the fraction unbound was 0.15.
